# Values joined by “and” are separate entries in the source; they are usually repeats but may differ in a detail not shown here. Equal entries are not always repeated. Among all 300,000 compounds or so, about 4,400 (1.5%) were called active.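 The calls were made as follows: active = mean inhibition across valid replicates above about 55% (limit read from the data); inconclusive = mean below that limit but half or more replicates reach it; inactive = mean below it, under half of replicates reach it.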 The sample as a whole holds a higher share of actives than the screen did. Where a structure was tested more than once in an assay, its records may differ in their call.
# Test: Trypanosoma cruzi replication blockers in host cells – luminescence, NIH3T3 host cells, primary screen (AID 1885);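 also: signal also drops with host cell toxicity which is not excluded here; 0% = plate median of DMSO wells and 100% = zero luminescence signal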
# Conditions: T. cruzi beta-gal in NIH3T3, luminescence, 90 h; stronger effect = higher value; concentration not given here
# Outline: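 compound dosing = single 50 nL compound addition per well in DMSO | material = NIH/3T3 host cells with β-galactosidase reporter T. cruzi | input = 5,000 host fibroblasts per well | timing = ≥90 h infection period, 3 h prior cell attachment | read-out basis = percent inhibition of parasite-derived β-gal signal | detection = GalScreen β-gal luminescence, detergent lysis, 60 min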
row,SMILES,inhibition
1,O=C(COc1ccc(Br)cc1F)NC1CCN(Cc2ccccc2)CC1,38.4% (inactive)
2,CCOC(=O)C1=C(c2ccccc2)N=C2SCC(=O)N2C1c1ccc(O)c(OC)c1 (configuration not stated),-14.5% (inactive)
3,Cc1nnc(N/N=C/C2CC=CCC2)[nH]c1=O (configuration not stated),0.195% (inactive)
4,COc1ccc(CSc2nc(N3CCOCC3)c3c(c2C#N)CC(C)(C)OC3)cc1,60.5% (active)
5,O=C(O)CN1CCN(C(c2ccccc2)c2ccccc2)CC1,-9.78% (inactive)
6,COc1ccc(NC(=O)C(=O)NCC(c2ccco2)N2CCc3ccccc3C2)cc1 (configuration not stated),9.29% (inactive)
7,COC(=O)C1[C@H]2SC(C)(C)C(C(=O)OC)N2C(=O)N1Cc1nc2ccccc2s1 (some centres not stated),-4.35% (inactive)
8,CC(Nc1nc(N2CCN(CCO)CC2)nc2ccccc12)c1ccccc1 (configuration not stated),-7.35% (inactive)
9,COc1cccc(COC(=O)C2CCN(S(=O)(=O)c3ccc(Cl)cc3)CC2)c1OC,-3.47% (inactive)
10,Cn1c2ccccc2c(=O)c2c(=O)n(Cc3ccco3)c(COc3ccccc3)nc21,62.2% (active)
11,N#CCCN(C(=O)COC(=O)c1ccc(S(=O)(=O)N2CCCCCC2)cc1)c1ccccc1,-2.09% (inactive)
12,Cc1onc(-c2ccccc2Cl)c1C(=O)N(Cc1ccc(N(C)C)cc1)C(C)C,37.7% (inactive)
13,O=C(COC(=O)/C=C/c1ccc(OC(F)F)cc1)NC1CCCCC1,-1.87% (inactive)
14,Cc1ccc(NC(=O)Nc2cccc(C(F)(F)F)c2)nc1,11.1% (inactive)
15,CC(C)Oc1c(Br)cc(Br)cc1/C=N/NC(N)=S,66.9% (active)
16,O=C(Nc1cc(-c2nc3ncccc3o2)ccc1Cl)c1ccco1,-11% (inactive)
17,O=C(Cc1ccc(F)cc1)NC1CCCC1,-10.7% (inactive)
18,COc1ccc(Cl)cc1NC(=O)CN(C)C(=O)c1cc2ccccc2cc1OC,12.8% (inactive)
19,CCc1ccc(N2CC(C(=O)Nc3ccc(S(=O)(=O)Nc4nccs4)cc3)CC2=O)cc1 (configuration not stated),-8.72% (inactive)
20,Cc1cc(C)nc(S/C=C/C(=O)c2ccccc2)n1,12% (inactive)
21,COc1cccc(NC(=S)N(CCc2c(C)[nH]c3ccccc23)Cc2ccco2)c1,18.1% (inactive)
22,COc1ccccc1C1=Nc2cccc3cccc(c23)N1,55% (active)
23,Cc1c(NC(=O)CSc2nnnn2-c2ccc(C(=O)O)cc2)c(=O)n(-c2ccccc2)n1C,-12.6% (inactive)

row,SMILES,inhibition
1,Cc1c(NC(=O)C(C)OC(=O)c2c3c(nc4ccccc24)CCC(C)C3)c(=O)n(-c2ccccc2)n1C (configuration not stated),-9.27% (inactive)
2,CN(C(=O)CN1C(=O)NC(C)(CCc2ccccc2)C1=O)c1ccccc1 (configuration not stated),-3.39% (inactive)
3,Cc1cc(-c2ccc(/C=N/n3cnnc3)o2)c([N+](=O)[O-])cc1C,-3.12% (inactive)
4,COc1ccc(CCNC(=O)C2CCCN(Cc3nc(-c4cccc(Cl)c4)oc3C)C2)cc1OC (configuration not stated),61.6% (active)
5,COC(=O)c1c(C)cc(O)c(C)c1O,-2.6% (inactive)
6,CC(=O)Nc1cccc(NC(=O)c2ccc3c(c2)CCN3S(C)(=O)=O)c1,-5.53% (inactive)
7,COC(=O)c1c(-c2ccsc2)oc2ccc(-c3cc(OC)c(OC)c(OC)c3)cc12,34% (inactive)
8,CCN(CC)CCN(C(=O)c1cc(Cl)sc1Cl)c1nc2cc3c(cc2s1)OCO3,33.9% (inactive)
9,CCC(C(=O)NCc1ccc(OC)cc1)n1nc(C)n2c(cc3occc32)c1=O (configuration not stated),-2.81% (inactive)
10,Cc1ccc(-c2nnc(SCC(=O)N/N=C/c3cccs3)n2-c2ccc(C)cc2)cc1,12.8% (inactive)
11,O=C(/C=C/c1ccc(Cl)c([N+](=O)[O-])c1)c1ccc(O)cc1,-0.939% (inactive)
12,Oc1ccc2ccccc2c1N=Nc1nccs1,71.1% (active)
13,CCc1ccc(C(=O)NNC(=O)C2CCN(c3ncnc4sc(C)c(C)c34)CC2)cc1,24% (inactive)
14,COc1cc(NS(=O)(=O)c2ccc3ccccc3c2)c2ncccc2c1,76.5% (active)
15,COC(=O)C1=C(C)Nc2ncnn2C1c1cccnc1 (configuration not stated),17.7% (inactive)
16,CSc1ccc(/C=C2\NC(=O)NC2=O)cc1,-13.1% (inactive)
17,O=C(NCc1ccncc1)c1ccc(NS(=O)(=O)c2cccc([N+](=O)[O-])c2)cc1,-11.6% (inactive)
18,O=C(Cc1nc2ccccc2[nH]c1=O)c1ccc(Cl)cc1,0.565% (inactive)
19,OCCCNc1nc(-c2ccccc2)c2cc(Cl)ccc2n1,18.3% (inactive)
20,Cc1[nH]c2ccccc2c1CCN(Cc1cccs1)C(=S)NC(C)(C)C,26.1% (inactive)
21,Cc1cccc([C@@H]2[C@@H]3C(=O)N(Cc4ccccc4)C(=O)[C@@H]3[C@]3(Cc4ccc(Cl)cc4)C(=O)N(c4cccc(Cl)c4)C(=O)N23)c1,-3.42% (inactive)
22,O=C(/C(=C/c1cccc(Cl)c1)c1nc2ccccc2[nH]1)c1ccccc1,68.4% (active)
23,O=C1C(=O)N(CC2COc3ccccc3O2)c2ccccc21 (configuration not stated),-17% (inactive)

row,SMILES,inhibition
1,CC(=O)NCCC(=O)Nc1cc(S(=O)(=O)N2CCOCC2)ccc1N1CCOCC1,-12% (inactive)
2,c1ccc(CCc2nc(-c3ccncc3)no2)cc1,-6.81% (inactive)
3,O=C(Nc1cccc(Br)c1)c1ccc2snnc2c1,10.3% (inactive)
4,CC1C(=O)Nc2ccccc2N1C(=O)c1ccc(F)cc1F (configuration not stated),0.146% (inactive)
5,COc1ccccc1C(c1nnnn1C(C)(C)C)N1CCN(Cc2ccccc2)CC1 (configuration not stated),-3.59% (inactive)
6,Cc1n[nH]c(=O)c2c(NC(=O)COC(=O)c3ncc(Cl)c(Cl)c3Cl)oc(C)c12,-10.3% (inactive)
7,NNC(=O)CSc1nnc(-c2ccccc2)n1-c1ccccc1,-6.88% (inactive)
8,CCOC(=O)N1CCN(C(c2cccnc2)c2ccc3cccnc3c2O)CC1 (configuration not stated),30.1% (inactive)
9,O=C(NCCN1CCOCC1)c1cc(-c2cccs2)nc2ccccc12,-5.61% (inactive)
10,COc1ccc(N(CC(=O)N2CCOCC2)S(=O)(=O)c2ccccc2)cc1Cl,-3.61% (inactive)
11,Cc1cccc(C(=O)OC(C)CN2CCCC2)c1 (configuration not stated),-8.01% (inactive)
12,COC(=O)c1[nH]c2cccc(C)c2c1NC(=O)CN1CCCc2ccccc21,4.45% (inactive)
13,CCCN(CCC)c1nc2c(C)cccn2c(=O)c1/C=C1/SC(=S)N(Cc2ccco2)C1=O,68.2% (active)
14,COc1ccc(-c2cc(C(=O)N(C)CC(=O)Nc3ccccc3Cl)c3ccccc3n2)cc1OC,9.44% (inactive)
15,COc1ccc(C2=NN(C(=O)c3cccnc3)C(c3ccccc3)C2)cc1 (configuration not stated),3.02% (inactive)
16,O=C(Nc1ccc(-c2csc(Nc3cccc(C(F)(F)F)c3)n2)cc1)c1cccc(C(F)(F)F)c1,58.5% (active)
17,Cc1cc(/C=N/NC(=O)c2cccnc2)c(C)n1CC(C)C,-5.46% (inactive)
18,Cc1c(C(=O)OCC(=O)N2CCCC2=O)oc2ccccc12,-3.64% (inactive)
19,Cc1ccc(C(=O)C[n+]2cc(-c3ccccc3)n3c2CCCCC3)cc1,45.3% (inactive) and 65.4% (active)
20,c1ccc(-c2nnc(N3CCOCC3)c3ccccc23)cc1,-1.66% (inactive)
21,COc1cc(C(=O)OCC(=O)N(CC(C)C)C2CCS(=O)(=O)C2)ccc1OCC(C)C (configuration not stated),1.65% (inactive)
22,CCCCCCCCCCOC(=O)Cn1c(COc2cccc(OC)c2)[n+](C)c2ccccc21,65.1% (active)
23,Fc1cc(Br)ccc1NC(=S)Nc1cccnc1,-15.3% (inactive)

row,SMILES,inhibition
1,O=C(C1=C[C@H](c2ccc(C(F)(F)F)cc2)C[C@H](OCc2ccc(CO)cc2)O1)N1CCN(Cc2ccccc2)CC1,40.5% (inactive)
2,Cc1ccc(N2CC(C(=O)Nc3cc(Cl)ccc3-n3cncn3)CC2=O)cc1 (configuration not stated),-5.75% (inactive)
3,CN=c1scc(-c2cc(OC)ccc2OC)n1/N=C/c1c(C)[nH]c2ccccc12,73.4% (active)
4,CCc1ccc2nc(N(CCCN(C)C)C(=O)c3ccc4c(c3)OCCO4)sc2c1,55.2% (active)
5,CCCS(=O)(=O)N1CCN=C1SCc1cccc(F)c1,6.03% (inactive)
6,O=C(c1ccncc1)N1CCN(S(=O)(=O)c2cccc([N+](=O)[O-])c2)CC1,25.7% (inactive)
7,CCc1noc(C)c1C(=O)NNC(=O)c1ccc(F)cc1,-6.32% (inactive)
8,COc1ccccc1OCC(O)CN1CCOCC1 (configuration not stated),1.66% (inactive)
9,O=C(CSc1ncnc2c1nnn2Cc1ccc(F)cc1)NC1CCCC1,59.1% (active)
10,C=CCNC(=S)N/N=C/c1ccc(C)s1,50.5% (inactive)
11,N=c1oc2ccccc2cc1C(=O)NCc1ccccc1,-12.9% (inactive)
12,CS(=O)(=O)N1CCN(C(=O)CSc2ccccc2)CC1,-1.63% (inactive)
13,COc1ccc(CC(=O)Nc2ccc3c(c2)CCC3)cc1S(=O)(=O)N1CCOCC1,-10.7% (inactive)
14,C(=N\N1CCN(c2ccccn2)CC1)/C1=C(N2CCOCC2)C(=C/c2ccccc2)/CC1,-15.4% (inactive)
15,COc1cccc(CNCCc2c[nH]c3ccccc23)c1OCc1ccccc1F,39.3% (inactive)
16,Cc1cc(OCCCN2CCN(Cc3ccccc3)CC2)ccc1[N+](=O)[O-],55.7% (active)
17,CC(C)(C)[C@H]1C=C(C(=O)NCc2ccccc2)O[C@@H](OCc2ccc(CO)cc2)C1,7.55% (inactive)
18,Cc1ccc(OCCC(=O)OCC(=O)N2c3ccccc3NC(=O)C2(C)C)cc1,-1.24% (inactive)
19,CC(C)c1csc(CN2CCC(CO)(Cc3ccccc3)CC2)n1,67.1% (active)
20,Cc1ccc(C(=O)OC(C)CN2CCOCC2)cc1 (configuration not stated),-11.2% (inactive)
21,CN(C)c1nc(Nc2ccc(Cl)c(Cl)c2)nc(N(C)C)n1,9.61% (inactive)
22,CCN(CC)P(=O)(Nc1ccc(SC(F)F)cc1)c1ccc(N(C)C)cc1NC(=O)c1ccco1 (configuration not stated),68.4% (active)
23,Cc1nc2ccccc2n1CC(=O)N/N=C/c1cccnc1,-15.1% (inactive)

# Reference: PubChem BioAssay AID1885 (Broad Institute, 2009)
